Measured values collected from several papers.
Lines come from different studies, so protocols differ.
Target: Serine/threonine-protein kinase Nek6 (NEK6, Homo sapiens, UniProt Q9HC98)

Structure (SMILES)	effect on	technique	concentration	remaining binding
Cc1cnn2ncc(-c3ccnc(N(C)C)n3)c2c1	binding	–	1 µM	100%
COc1ncc2cc3ccccc3nc2c1C#N	cell-free assay	competition with immobilised ligand	5 µM	100%
c1cnn2ncc(-c3ccnc(N4CCC45COC5)n3)c2c1	binding	–	1 µM	94%
O=C(N[C@H]1CCCCC/C=C\C2C[C@@]2(C(=O)O)NC(=O)[C@@H]2C[C@@H](Oc3ccncc3)CN2C1=O)OC1CCCC1 (stereo partly shown)	binding	competition with immobilised ligand	1 µM	87%
O=C(Nc1c[nH]nc1C(=O)NC1CCNCC1)c1cc(F)cc(F)c1	binding	competition with immobilised ligand	1 µM	100%
C=CC(=O)N1CCC(C(=O)NCC(=O)N2CCN(c3nc(-c4cnc(N)nc4C(F)F)nc(N4CCOCC4)n3)CC2)CC1	binding	competition with immobilised ligand	1 µM	95%
COc1cnc(Nc2cccc(S(N)(=O)=O)c2)nc1N1CCN(c2ccccc2)CC1	binding	competition with immobilised ligand	1 µM	100%
C[C@@H](c1cccc(C#N)c1)n1cc(Cl)cc(C(N)=O)c1=N	cell-free assay	competition with immobilised ligand	1 µM	79%
FC(F)(F)Oc1cccc(-c2cnc3ccc(-c4ccncc4)nn23)c1	cell-free assay	competition with immobilised ligand	5 µM	85%
O=C(NCCCN1CCOCC1)c1ccc(Nc2nccc(-c3cc4ccccc4s3)n2)cc1	binding	competition with immobilised ligand	1 µM	81%
CN(C)c1nccc(-c2cnn3ncccc23)n1	binding	–	1 µM	100%
O=C(c1ccc(Nc2nccc(-c3cc4ccccc4s3)n2)cc1)N1CCC(N2CCCC2)CC1	binding	competition with immobilised ligand	1 µM	87%
O=C(NCc1ncc(C(F)(F)F)cc1Cl)c1ccc2c(c1)C1(CCS(=O)(=O)CC1)[C@H](C1CC1)N2S(=O)(=O)c1ccc(F)cc1	cell-free assay	competition with immobilised ligand	1 µM	100%
Nc1ncc2c(n1)-c1c([nH]c3ccc(C#CC4CC4)cc13)CCCC2	binding	competition with immobilised ligand	1 µM	90%
Cc1cnc(Nc2ccc(C(=O)N3CCC(N4CCCC4)CC3)cc2)nc1-c1cc2ccccc2s1	binding	competition with immobilised ligand	1 µM	10%
CC1=C(C#N)[C@@H](c2ccc3[nH]nc(C)c3c2)C(C#N)=C(c2ccc(Cl)cc2)N1	cell-free assay	competition with immobilised ligand	1 µM	100%
N[C@H]1CCN(c2nccc(-c3cnn4ncccc34)n2)C1	binding	–	1 µM	100%
COc1cnc(Nc2cccc(S(N)(=O)=O)c2)nc1N1CCN(c2ccccc2)C(=O)C1	binding	competition with immobilised ligand	1 µM	98%
COc1ccc2c(O[C@@H]3C[C@H]4C(=O)N[C@]5(C(=O)O)CC5/C=C\CCCCC[C@H](NC(=O)OC5CCCC5)C(=O)N4C3)cc(-c3csc(NC(=O)C(C)C)n3)nc2c1C (stereo partly shown)	cell-free assay	competition with immobilised ligand	1 µM	98%
F[C@@H]1CCN(c2nccc(-c3cnn4ncccc34)n2)C1	binding	–	1 µM	100%
CCc1ccccc1C(=O)Nc1n[nH]c2c(C)c(F)c(C3C(C#N)=C(C)N(C)C(C)=C3C#N)cc12	cell-free assay	competition with immobilised ligand	1 µM	75%
C[C@H]1CCN(c2nccc(-c3cnn4ncccc34)n2)C1	binding	–	1 µM	100%
